# How the values were obtained:
# hTRPV1 [1] = target: T1, hTRPV1 (Homo sapiens, UniProt Q8NER1); test: [^3H]RTX competition binding on CHO cells transfected with hTRPV1; conditions: read-out: binding affinity (Kd), [^3H]RTX as radioligand
# Summary of the method: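 Stable Tet-Off CHO cells expressing human TRPV1 were induced 48 h in tetracycline-free medium, harvested and pelleted. Assay mix: DPBS with Ca2+/Mg2+, BSA 0.25 mg/mL, [3H]RTX 100 pM and varying competitor concentrations; 100 nM unlabelled RTX defined nonspecific binding. Incubation 60 min at 37 °C, ice-cooled, glycoprotein added, membranes pelleted by centrifugation. Pellets and supernatant were scintillation-counted and Ki fitted with the Hill equation.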
# rTRPV1 [2] = target: T2, rTRPV1 (Rattus norvegicus, UniProt O35433); test: [^3H]RTX competition binding on CHO cells transfected with rTRPV1; conditions: read-out: binding affinity (Kd), [^3H]RTX as radioligand
# T2 sequence (O35433 whole entry): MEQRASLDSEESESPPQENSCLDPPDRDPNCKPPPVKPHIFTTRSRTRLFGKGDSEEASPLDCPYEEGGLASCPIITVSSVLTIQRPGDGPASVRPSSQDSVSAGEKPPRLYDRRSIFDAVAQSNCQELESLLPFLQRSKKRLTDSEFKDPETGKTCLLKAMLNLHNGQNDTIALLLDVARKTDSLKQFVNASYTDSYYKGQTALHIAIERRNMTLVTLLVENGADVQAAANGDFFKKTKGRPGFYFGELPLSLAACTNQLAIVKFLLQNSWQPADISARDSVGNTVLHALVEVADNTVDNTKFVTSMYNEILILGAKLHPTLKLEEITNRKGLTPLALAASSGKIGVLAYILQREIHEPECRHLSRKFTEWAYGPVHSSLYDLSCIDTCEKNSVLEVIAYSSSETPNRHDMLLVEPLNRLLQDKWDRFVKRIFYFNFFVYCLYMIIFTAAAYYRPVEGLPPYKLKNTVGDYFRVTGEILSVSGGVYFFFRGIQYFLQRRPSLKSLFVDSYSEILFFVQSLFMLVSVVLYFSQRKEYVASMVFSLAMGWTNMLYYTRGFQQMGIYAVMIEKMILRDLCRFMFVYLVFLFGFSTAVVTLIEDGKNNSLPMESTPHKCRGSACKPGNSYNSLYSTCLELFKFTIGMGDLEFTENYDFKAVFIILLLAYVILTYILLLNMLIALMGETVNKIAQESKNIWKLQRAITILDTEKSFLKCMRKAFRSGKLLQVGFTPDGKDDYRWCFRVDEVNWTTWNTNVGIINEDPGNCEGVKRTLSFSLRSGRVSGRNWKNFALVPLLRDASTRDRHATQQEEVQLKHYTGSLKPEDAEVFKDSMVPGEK
# Summary of the method: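 A stable Tet-Off CHO line with rat TRPV1 was induced for 48 h in tetracycline-free medium, harvested and pelleted, and pellets were stored at −20 °C. Binding used [3H]RTX (100 pM) plus graded competitor in DPBS with Ca2+/Mg2+ and BSA (0.25 mg/mL), at 37 °C for 60 min. Nonspecific binding was set with 100 nM unlabelled RTX. Membranes were pelleted after glycoprotein addition and scintillation-counted. Parameters came from Hill equation fits.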
# hTRPV1 [3] = target: T1, hTRPV1; test: ^45Ca^2+ uptake in CHO-hTRPV1 cells; assay type: cell-based
# Summary of the method: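 Tet-Off CHO-hTRPV1 cells at 50–70% confluency were induced 48 h without tetracycline. Assay medium was DMEM with BSA 0.25 mg/mL, 45Ca2+ 37 kBq/mL and increasing ligand concentrations. Antagonism wells also held capsaicin 75 nM; full-agonist reference was capsaicin 300 nM. After 5 min at 37 °C, cells were washed, lysed in RIPA buffer and scintillation-counted. Each point is the mean of four wells, fitted with the Hill equation.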
# rTRPV1 [4] = target: T2, rTRPV1; test: ^45Ca^2+ uptake in CHO-rTRPV1 cells; assay type: cell-based
# Summary of the method: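 CHO-rTRPV1 cells (Tet-Off) were induced for about 48 h without tetracycline. They were then exposed for 5 min at 37 °C to DMEM containing BSA (0.25 mg/mL), 45Ca2+ (37 kBq/mL) and increasing test compound. Agonism was referenced to 300 nM capsaicin, and antagonism was tested against 75 nM capsaicin. Cells were washed, lysed in RIPA buffer and scintillation-counted. Each point was the mean of four wells, fitted to the Hill equation.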
# hTRPV1 [5] = target: T1, hTRPV1; conditions: read-out: IC50 reported for hTRPV1; cited from earlier work
# [6] = Distribution coefficient n-octanol/phosphate buffer pH 7.4; assay type: physicochemical; conditions: 1-octanol / 0.025 M phosphate buffer pH 7.4
# Summary of the method: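 HPLC-purified radiotracer (~37 MBq/mL in saline) was added to equal volumes of n-octanol and 0.025 M sodium phosphate buffer pH 7.4 (n=8). Tubes were vortexed for 1 min at room temperature and centrifuged at 3000 rpm for 10 min. Phase aliquots were weighed and gamma-counted. D was calculated as cpm/mL octanol over cpm/mL buffer, with volumes derived from mass and phase density.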
# [7] = Biodistribution in control NMRI mice; assay type: in vivo; conditions: for % ID / % ID/g: control mice i.v.
# Summary of the method: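 Male NMRI mice (32–43 g) under pentobarbital (60 mg/kg i.p.) or isoflurane (2% in oxygen) received about 9.25 MBq of radiotracer in saline via a lateral tail vein. They were decapitated at 2, 10 or 60 min p.i. (n=4 per time point). Organs and blood were dissected, weighed and gamma-counted. %ID was organ cpm over total recovered cpm. Blood mass was taken as 7% of body mass.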
# TRPV1 receptor [8] = test: Biodistribution in NMRI mice pretreated with BCTC or SB366791; assay type: in vivo; conditions: 60 min p.i.
# Summary of the method: (§1)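 Male NMRI mice (32–43 g), either pretreated s.c. 1 h before tracer or TRPV1−/−. Tracer was diluted in saline (<10% ethanol) and ~9.25 MBq given via lateral tail vein under pentobarbital (60 mg/kg i.p.) or isoflurane (2% in O2). Mice were decapitated at 2, 10 or 60 min (n=4 per time point). Tissues and blood were weighed and gamma-counted, and trigeminal nerve-to-blood activity ratios calculated. Values are mean ± SEM.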
# TRPV1 receptor [9] = test: Biodistribution in TRPV1^-/- mice; assay type: in vivo; conditions: 60 min p.i.
# Summary of the method: as §1
# [10] = Plasma radiometabolites in mice; assay type: in vivo; conditions: mouse plasma
# [11] = Brain radiometabolites in mice; assay type: in vivo; conditions: mouse brain
# [12] = read-out: antagonist activity (Ki), capsaicin 75 nM
# [13] = control mice, pentobarbital, i.v.
# T1 sequence (Q8NER1 whole entry): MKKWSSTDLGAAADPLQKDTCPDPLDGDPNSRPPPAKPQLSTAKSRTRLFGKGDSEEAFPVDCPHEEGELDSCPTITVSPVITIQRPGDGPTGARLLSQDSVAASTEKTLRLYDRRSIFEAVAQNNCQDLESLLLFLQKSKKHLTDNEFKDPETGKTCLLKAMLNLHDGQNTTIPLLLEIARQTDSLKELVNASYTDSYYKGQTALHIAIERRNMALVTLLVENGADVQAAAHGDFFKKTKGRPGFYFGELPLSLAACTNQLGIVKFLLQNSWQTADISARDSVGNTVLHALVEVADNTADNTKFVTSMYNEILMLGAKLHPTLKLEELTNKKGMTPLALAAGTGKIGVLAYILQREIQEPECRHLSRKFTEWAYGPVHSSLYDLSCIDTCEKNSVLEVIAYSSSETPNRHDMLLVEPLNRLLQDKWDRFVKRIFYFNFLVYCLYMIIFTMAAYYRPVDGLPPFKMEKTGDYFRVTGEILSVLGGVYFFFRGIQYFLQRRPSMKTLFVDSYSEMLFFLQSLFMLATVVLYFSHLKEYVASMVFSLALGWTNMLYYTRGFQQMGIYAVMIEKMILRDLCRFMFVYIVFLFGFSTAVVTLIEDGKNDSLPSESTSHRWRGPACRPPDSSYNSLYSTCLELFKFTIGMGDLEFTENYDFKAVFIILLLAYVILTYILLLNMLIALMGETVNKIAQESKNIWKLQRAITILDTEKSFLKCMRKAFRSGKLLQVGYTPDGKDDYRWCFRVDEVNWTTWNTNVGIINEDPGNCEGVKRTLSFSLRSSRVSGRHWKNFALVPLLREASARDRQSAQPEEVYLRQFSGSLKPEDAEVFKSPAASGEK
smiles,measurement,setting,value
"COc1cccc(NC(=O)/C=C/c2ccc(Cl)cc2)c1 [SB366791, N-(3-methoxyphenyl)-4-chlorocinnamide]",Kd,hTRPV1 [1],280 ± 56 nM
same,Kd,rTRPV1 [2],780 ± 140 nM
same,agonist effects,hTRPV1 [3]; agonism assay,No agonist effects were observed
same,Ki,hTRPV1 [3]; [12],197 ± 17 nM
same,agonist effects,rTRPV1 [4]; agonism assay,No agonist effects were observed
same,Ki,rTRPV1 [4]; [12],334 ± 17 nM
same,IC50,hTRPV1 [5],5.7 nM
[11CH3]Oc1cccc(NC(=O)/C=C/c2ccc(Cl)cc2)c1 [[^11C]SB366791],log D,[6],3.5±0.1
same,% ID,"[7]; Bladder+urine, 2 min p.i.",0.2±0.1 % ID
same,% ID,"[7]; Bladder+urine, 10 min p.i.",8.0±2.5 % ID
same,% ID,"[7]; Bladder+urine, 60 min p.i.",25.9±12.0 % ID
same,% ID,"[7]; Blood, 2 min p.i.",9.9±1.0 % ID
same,% ID/g,"[7]; Blood, 2 min p.i.",3.6±0.4 % ID/g
same,% ID,"[7]; Blood, 10 min p.i.",6.9±0.5 % ID
same,% ID/g,"[7]; Blood, 10 min p.i.",2.6±0.2 % ID/g
same,% ID,"[7]; Blood, 60 min p.i.",2.3±0.2 % ID
same,% ID/g,"[7]; Blood, 60 min p.i.",0.8±0.1 % ID/g
same,% ID/g,"[7]; Bone, 2 min p.i.",1.5±0.2 % ID/g
same,% ID/g,"[7]; Bone, 10 min p.i.",1.2±0.4 % ID/g
same,% ID/g,"[7]; Bone, 60 min p.i.",0.9±0.2 % ID/g
same,% ID,"[7]; Carcass, 2 min p.i.",44.5±3.6 % ID
same,% ID,"[7]; Carcass, 10 min p.i.",48.6±2.2 % ID
same,% ID,"[7]; Carcass, 60 min p.i.",19.3±3.3 % ID
same,% ID,"[7]; Cerebellum, 2 min p.i.",0.4±0.1 % ID
same,% ID/g,"[7]; Cerebellum, 2 min p.i.",3.9±0.4 % ID/g
same,% ID,"[7]; Cerebellum, 10 min p.i.",0.1±0.0 % ID
same,% ID/g,"[7]; Cerebellum, 10 min p.i.",1.1±0.1 % ID/g
same,% ID,"[7]; Cerebellum, 60 min p.i.",0.0±0.0 % ID
same,% ID/g,"[7]; Cerebellum, 60 min p.i.",0.3±0.1 % ID/g
same,% ID,"[7]; Cerebrum, 2 min p.i.",1.2±0.2 % ID
same,% ID/g,"[7]; Cerebrum, 2 min p.i.",3.7±0.5 % ID/g
same,% ID,"[7]; Cerebrum, 10 min p.i.",0.4±0.0 % ID
same,% ID/g,"[7]; Cerebrum, 10 min p.i.",1.2±0.1 % ID/g
same,% ID,"[7]; Cerebrum, 60 min p.i.",0.1±0.0 % ID
same,% ID/g,"[7]; Cerebrum, 60 min p.i.",0.3±0.0 % ID/g
same,% ID,"[7]; Heart, 2 min p.i.",0.9±0.1 % ID
same,% ID/g,"[7]; Heart, 2 min p.i.",5.0±1.0 % ID/g
same,% ID,"[7]; Heart, 10 min p.i.",0.3±0.1 % ID
same,% ID/g,"[7]; Heart, 10 min p.i.",1.8±0.2 % ID/g
same,% ID,"[7]; Heart, 60 min p.i.",0.1±0.0 % ID
same,% ID/g,"[7]; Heart, 60 min p.i.",0.6±0.0 % ID/g
same,% ID,"[7]; Intestines, 2 min p.i.",8.9±0.6 % ID
same,% ID,"[7]; Intestines, 10 min p.i.",13.0±1.5 % ID
same,% ID,"[7]; Intestines, 60 min p.i.",33.8±6.2 % ID
same,% ID,"[7]; Kidneys, 2 min p.i.",4.5±0.2 % ID
same,% ID/g,"[7]; Kidneys, 2 min p.i.",7.1±0.8 % ID/g
same,% ID,"[7]; Kidneys, 10 min p.i.",5.0±1.0 % ID
same,% ID/g,"[7]; Kidneys, 10 min p.i.",7.9±1.2 % ID/g
same,% ID,"[7]; Kidneys, 60 min p.i.",1.9±0.4 % ID
same,% ID/g,"[7]; Kidneys, 60 min p.i.",2.8±0.5 % ID/g
same,% ID,"[7]; Liver, 2 min p.i.",28.6±2.5 % ID
same,% ID/g,"[7]; Liver, 2 min p.i.",14.2±2.5 % ID/g
same,% ID,"[7]; Liver, 10 min p.i.",16.1±1.6 % ID
same,% ID/g,"[7]; Liver, 10 min p.i.",8.7±1.0 % ID/g
same,% ID,"[7]; Liver, 60 min p.i.",8.9±3.2 % ID
same,% ID/g,"[7]; Liver, 60 min p.i.",4.6±2.1 % ID/g
same,% ID,"[7]; Lungs, 2 min p.i.",1.5±0.4 % ID
same,% ID/g,"[7]; Lungs, 2 min p.i.",4.5±0.3 % ID/g
same,% ID,"[7]; Lungs, 10 min p.i.",0.9±0.2 % ID
same,% ID/g,"[7]; Lungs, 10 min p.i.",2.7±0.1 % ID/g
same,% ID,"[7]; Lungs, 60 min p.i.",0.5±0.2 % ID
same,% ID/g,"[7]; Lungs, 60 min p.i.",1.6±1.0 % ID/g
same,% ID/g,"[7]; Muscle, 2 min p.i.",1.2±0.3 % ID/g
same,% ID/g,"[7]; Muscle, 10 min p.i.",1.3±0.2 % ID/g
same,% ID/g,"[7]; Muscle, 60 min p.i.",0.4±0.1 % ID/g
same,% ID,"[7]; Pancreas, 2 min p.i.",1.1±0.1 % ID
same,% ID/g,"[7]; Pancreas, 2 min p.i.",5.4±0.9 % ID/g
same,% ID,"[7]; Pancreas, 10 min p.i.",0.6±0.1 % ID
same,% ID/g,"[7]; Pancreas, 10 min p.i.",2.7±0.2 % ID/g
same,% ID,"[7]; Pancreas, 60 min p.i.",0.5±0.2 % ID
same,% ID/g,"[7]; Pancreas, 60 min p.i.",2.0±0.5 % ID/g
same,% ID/g,"[7]; Skin, 2 min p.i.",1.3±0.1 % ID/g
same,% ID/g,"[7]; Skin, 10 min p.i.",2.4±0.3 % ID/g
same,% ID/g,"[7]; Skin, 60 min p.i.",1.1±0.3 % ID/g
same,% ID,"[7]; Spleen, 2 min p.i.",0.6±0.2 % ID
same,% ID/g,"[7]; Spleen, 2 min p.i.",4.0±0.8 % ID/g
same,% ID,"[7]; Spleen, 10 min p.i.",0.2±0.0 % ID
same,% ID/g,"[7]; Spleen, 10 min p.i.",2.0±0.2 % ID/g
same,% ID,"[7]; Spleen, 60 min p.i.",0.2±0.0 % ID
same,% ID/g,"[7]; Spleen, 60 min p.i.",1.4±0.3 % ID/g
same,% ID,"[7]; Stomach, 2 min p.i.",1.4±0.2 % ID
same,% ID,"[7]; Stomach, 10 min p.i.",2.0±0.7 % ID
same,% ID,"[7]; Stomach, 60 min p.i.",1.8±0.7 % ID
same,% ID,"[7]; Trigeminal nerve, 2 min p.i.",0.02±0.00 % ID
same,% ID/g,"[7]; Trigeminal nerve, 2 min p.i.",4.2±0.4 % ID/g
same,% ID,"[7]; Trigeminal nerve, 10 min p.i.",0.01±0.00 % ID
same,% ID/g,"[7]; Trigeminal nerve, 10 min p.i.",3.4±0.2 % ID/g
same,% ID,"[7]; Trigeminal nerve, 60 min p.i.",0.01±0.00 % ID
same,% ID/g,"[7]; Trigeminal nerve, 60 min p.i.",2.9±0.7 % ID/g
same,total brain uptake,"[7]; control mice, 2 min after injection",1.6 % ID
same,total brain uptake,"[7]; control mice, 60 min p.i.",0.1 % ID
same,"SUV in trigeminal nerve, isoflurane versus pentobarbital anaesthesia","[7]; control mice, isoflurane 2% in oxygen compared with pentobarbital 60 mg/kg i.p.",remarkable lower
same,blood 2 min/60 min ratio,[7]; [13],4.3
same,trigeminal nerve 2 min/60 min ratio,[7]; [13],1.5
same,trigeminal nerve-to-blood activity ratio,TRPV1 receptor [8]; mice pretreated with BCTC 10 mg/kg s.c. 1 h before tracer,1.0
same,trigeminal nerve-to-blood activity ratio,TRPV1 receptor [8]; mice pretreated with SB366791 10 mg/kg s.c. 1 h before tracer,1.3
same,trigeminal nerve-to-blood activity ratio,TRPV1 receptor [9],0.8
same,"intact tracer in plasma, of recovered radioactivity",[10]; 2 min after i.v. injection,52.0±3.0%
same,radiometabolites in plasma,[10]; 2 min p.i.,48.0%±3.0
same,radiometabolites in plasma,[10]; 10 min p.i.,82.4%±1.9
same,"intact tracer in brain, of total recovered radioactivity",[11]; 2 min after injection,85.6%±3.7
same,"intact tracer in brain, of total recovered radioactivity",[11]; 10 min after injection,67.2%±0.7

# From publication PMC6959540 (Nuclear medicine and biology, 2012)
